The species entered for series [1] is Homo sapiens. The series is described as follows: Activity at LXR (unknown origin). In a few lines: (§1)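 Eight-point serial dilutions tested in an in-house AlphaScreen-based nuclear receptor panel; activity derived from nonlinear regression curves.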
The nature of series [2]: Ratio of AUClast in mouse kidney to blood at 5 mg/kg, po measured up to 8 hrs post dose.
Series [3] in a line: AUClast in CD1 mouse at 0.5 mg/kg, iv measured up to 24 hrs post dose. In kind it is ADME, organism-based. More on the design: dose 0.5 mg/kg, time < 24 hr, route intravenous. To be noted: in vivo. In a few lines:
(§2)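 Mice given 0.5 mg/kg IV in saline containing 5% (v/v) DMSO and 20% (v/v) PEG400; blood pharmacokinetic parameters reported as means.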

The target in series [4] is Voltage-gated inwardly rectifying potassium channel KCNH2 (Homo sapiens, UniProt Q12809). The series can be described thus: Displacement of red fluorescent channel ligand tracer from human ERG expressed in CHO cell membranes. In a few lines: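 Fluorescence polarisation kit: membranes from CHO cells stably expressing hERG, with a red fluorescent high-affinity tracer; competitors detected by tracer displacement, seen as lowered polarisation. Final DMSO 1%; E-4031 reference.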

A short description of series [5]: Volume of distribution at steady state in CD1 mouse at 0.5 mg/kg, iv measured up to 24 hrs post dose. In kind it is ADME, organism-based. Particulars: in vivo, read-out: Vdss. In a few lines:
as §2

A short description of series [6]: AUClast in mouse blood at 5 mg/kg, po measured up to 8 hrs post dose. In kind it is ADME, organism-based. More on the design: time < 8 hr, dose 5 mg/kg, route oral. In a few lines: (§3)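 Mice dosed orally at 5 mg/kg in 0.5% (w/v) HPMC in water with 5% (v/v) DMSO; blood, liver and kidney concentrations followed to 8 h. AUC0–8h given in h·ng/mL; parameters reported as means.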

Series [7] concerns the target T1, Glucocorticoid receptor (Homo sapiens) (UniProt P04150).
T1 sequence (whole entry): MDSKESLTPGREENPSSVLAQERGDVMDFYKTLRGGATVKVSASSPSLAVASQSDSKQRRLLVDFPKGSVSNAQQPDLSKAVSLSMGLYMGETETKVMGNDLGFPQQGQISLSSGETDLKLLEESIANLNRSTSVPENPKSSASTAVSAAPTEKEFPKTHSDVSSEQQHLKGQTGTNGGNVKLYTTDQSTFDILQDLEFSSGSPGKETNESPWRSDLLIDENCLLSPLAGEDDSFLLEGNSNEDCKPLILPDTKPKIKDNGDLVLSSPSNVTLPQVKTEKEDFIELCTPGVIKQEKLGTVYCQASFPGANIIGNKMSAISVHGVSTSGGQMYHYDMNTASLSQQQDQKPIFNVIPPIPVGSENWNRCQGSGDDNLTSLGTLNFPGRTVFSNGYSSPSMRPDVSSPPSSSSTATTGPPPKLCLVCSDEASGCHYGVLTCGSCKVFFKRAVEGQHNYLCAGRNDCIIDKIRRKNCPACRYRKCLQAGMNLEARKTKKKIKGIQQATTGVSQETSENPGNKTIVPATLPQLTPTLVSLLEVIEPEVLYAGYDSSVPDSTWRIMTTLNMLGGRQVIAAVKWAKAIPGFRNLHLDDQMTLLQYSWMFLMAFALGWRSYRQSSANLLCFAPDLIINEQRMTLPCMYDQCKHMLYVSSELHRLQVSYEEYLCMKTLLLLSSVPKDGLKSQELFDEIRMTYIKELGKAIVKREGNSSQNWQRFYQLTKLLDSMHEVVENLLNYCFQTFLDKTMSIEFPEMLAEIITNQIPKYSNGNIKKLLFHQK
The series can be described thus: Activity at GR (unknown origin). In a few lines: as §1

The target of series [8] is T2, Cytochrome P450 3A1 (Rattus norvegicus, UniProt P04800).
T2 sequence (P04800 whole entry): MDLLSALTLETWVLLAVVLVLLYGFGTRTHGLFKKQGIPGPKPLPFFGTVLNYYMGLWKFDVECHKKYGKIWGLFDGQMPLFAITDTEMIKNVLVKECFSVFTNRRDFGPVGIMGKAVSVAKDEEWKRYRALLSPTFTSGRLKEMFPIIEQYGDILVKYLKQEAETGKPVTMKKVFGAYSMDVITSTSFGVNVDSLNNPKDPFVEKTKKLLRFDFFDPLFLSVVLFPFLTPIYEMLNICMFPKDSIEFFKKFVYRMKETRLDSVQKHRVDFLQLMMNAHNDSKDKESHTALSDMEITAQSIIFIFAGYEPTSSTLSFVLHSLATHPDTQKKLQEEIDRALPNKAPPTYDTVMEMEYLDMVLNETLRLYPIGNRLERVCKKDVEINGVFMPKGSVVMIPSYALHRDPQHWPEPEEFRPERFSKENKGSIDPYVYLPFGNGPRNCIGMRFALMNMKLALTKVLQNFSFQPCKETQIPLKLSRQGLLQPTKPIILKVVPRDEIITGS
The series is described as follows: Inhibition of recombinant rat CYP3A1 expressed in baculosomes expression system using fluorogenic-BOMCC as substrate by fluorescent homogeneous assay. In kind it is ADME. In a few lines: (§4)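 Recombinant CYP baculosomes with fluorogenic substrates, at concentrations below their Km; homogeneous fluorescence read-out, run in triplicate. IC50 classes: <1 μM potent, 1–10 μM moderate, >10 μM weak or none.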

For series [9], the target named is Cytochrome P450 2C19 (Homo sapiens, UniProt P33261). The series is described as follows: Inhibition of recombinant human CYP2C19 expressed in baculosomes expression system using fluorogenic-BOMCC as substrate by fluorescent homogeneous assay. In kind it is ADME. In a few lines:
as §4

Series [10] has as its system Mus musculus. The series is described as follows: In vivo inhibition of ACMSD in CD1 mouse kidney at 5 mg/kg, po after 0.5 to 2 hrs. In kind it is functional, organism-based. In a few lines: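 CD1 mice dosed orally at 5 mg/kg in 0.5% (w/v) HPMC in water with 5% (v/v) DMSO; kidneys collected at various times, snap-frozen and ground. Tissue powder homogenised in 50 mM Tris pH 7.5, 0.15 M NaCl with protease inhibitors, spun 38 000g 20 min at 4 °C. Supernatant assayed spectrophotometrically with 30 μM 3-hydroxyanthranilic acid; activity normalised to BCA protein. One-way ANOVA with Dunnett's test.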

Series [11] is described as follows: AUClast in mouse kidney at 5 mg/kg, po measured up to 8 hrs post dose. In kind it is ADME, organism-based. More on the design: time < 8 hr, dose 5 mg/kg, route oral. In a few lines:
as §3

Series [12] can be described thus: Clearance in CD1 mouse at 0.5 mg/kg, iv measured up to 24 hrs post dose. In kind it is ADME, organism-based. Particulars: in vivo. In a few lines: as §2
Series [13] can be described thus: Oral bioavailability in CD1 mouse at 5 mg/kg measured up to 8 hrs after dose. In kind it is ADME, organism-based. Particulars: in vivo. In a few lines: as §3
The species entered for series [14] is Homo sapiens. The series is described as follows: Activity at PPAR (unknown origin). In a few lines:
as §1

In series [15] the target is T3, Nuclear receptor subfamily 1 group I member 2 (Homo sapiens, UniProt O75469).
T3 sequence (O75469 whole entry): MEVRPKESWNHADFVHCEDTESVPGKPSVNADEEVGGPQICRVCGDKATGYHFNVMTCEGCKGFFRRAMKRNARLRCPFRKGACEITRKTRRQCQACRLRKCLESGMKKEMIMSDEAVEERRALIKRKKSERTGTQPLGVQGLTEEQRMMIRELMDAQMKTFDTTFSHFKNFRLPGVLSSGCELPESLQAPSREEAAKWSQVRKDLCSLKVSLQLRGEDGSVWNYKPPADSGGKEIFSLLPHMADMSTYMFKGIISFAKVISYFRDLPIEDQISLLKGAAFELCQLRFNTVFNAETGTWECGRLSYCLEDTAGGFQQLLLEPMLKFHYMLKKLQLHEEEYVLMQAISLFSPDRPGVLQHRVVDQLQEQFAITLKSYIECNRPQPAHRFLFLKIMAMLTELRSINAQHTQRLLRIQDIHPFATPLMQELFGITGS
The series can be described thus: Activity at PXR (unknown origin). In a few lines: as §1

Activity calls are given as the source filed them. No cut-off for these calls is given here. A value given as a limit tells only on which side of the number the result lay.

Sequence of Voltage-gated inwardly rectifying potassium channel KCNH2 (Q12809 whole entry): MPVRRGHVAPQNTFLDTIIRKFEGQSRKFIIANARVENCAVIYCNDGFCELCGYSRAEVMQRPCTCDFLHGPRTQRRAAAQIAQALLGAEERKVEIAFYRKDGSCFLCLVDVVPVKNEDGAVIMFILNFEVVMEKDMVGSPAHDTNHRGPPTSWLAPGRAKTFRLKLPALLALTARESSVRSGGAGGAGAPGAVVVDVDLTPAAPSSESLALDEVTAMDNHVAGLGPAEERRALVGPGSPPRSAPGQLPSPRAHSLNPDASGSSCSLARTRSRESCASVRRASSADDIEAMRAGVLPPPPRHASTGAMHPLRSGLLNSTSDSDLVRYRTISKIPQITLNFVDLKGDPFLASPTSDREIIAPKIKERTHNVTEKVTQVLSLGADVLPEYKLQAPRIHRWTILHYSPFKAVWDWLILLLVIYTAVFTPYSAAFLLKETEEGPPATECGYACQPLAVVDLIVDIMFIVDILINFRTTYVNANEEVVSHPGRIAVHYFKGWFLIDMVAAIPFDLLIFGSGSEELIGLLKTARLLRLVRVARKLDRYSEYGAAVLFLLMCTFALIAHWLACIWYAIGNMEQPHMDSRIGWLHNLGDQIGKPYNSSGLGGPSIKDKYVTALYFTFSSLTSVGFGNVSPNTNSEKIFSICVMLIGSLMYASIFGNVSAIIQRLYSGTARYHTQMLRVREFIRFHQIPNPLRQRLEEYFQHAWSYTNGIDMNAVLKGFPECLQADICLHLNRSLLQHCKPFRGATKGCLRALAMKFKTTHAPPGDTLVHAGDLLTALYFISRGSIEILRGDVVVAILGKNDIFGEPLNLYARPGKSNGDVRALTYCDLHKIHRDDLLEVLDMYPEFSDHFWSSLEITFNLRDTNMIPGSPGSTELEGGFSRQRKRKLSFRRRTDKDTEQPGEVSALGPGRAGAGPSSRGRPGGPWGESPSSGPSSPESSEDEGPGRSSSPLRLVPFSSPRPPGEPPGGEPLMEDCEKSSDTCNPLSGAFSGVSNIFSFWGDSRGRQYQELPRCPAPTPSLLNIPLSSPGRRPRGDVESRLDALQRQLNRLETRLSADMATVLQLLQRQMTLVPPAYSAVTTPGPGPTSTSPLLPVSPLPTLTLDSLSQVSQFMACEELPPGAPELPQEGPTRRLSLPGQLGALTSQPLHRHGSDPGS
Sequence of Cytochrome P450 2C19 (P33261 whole entry): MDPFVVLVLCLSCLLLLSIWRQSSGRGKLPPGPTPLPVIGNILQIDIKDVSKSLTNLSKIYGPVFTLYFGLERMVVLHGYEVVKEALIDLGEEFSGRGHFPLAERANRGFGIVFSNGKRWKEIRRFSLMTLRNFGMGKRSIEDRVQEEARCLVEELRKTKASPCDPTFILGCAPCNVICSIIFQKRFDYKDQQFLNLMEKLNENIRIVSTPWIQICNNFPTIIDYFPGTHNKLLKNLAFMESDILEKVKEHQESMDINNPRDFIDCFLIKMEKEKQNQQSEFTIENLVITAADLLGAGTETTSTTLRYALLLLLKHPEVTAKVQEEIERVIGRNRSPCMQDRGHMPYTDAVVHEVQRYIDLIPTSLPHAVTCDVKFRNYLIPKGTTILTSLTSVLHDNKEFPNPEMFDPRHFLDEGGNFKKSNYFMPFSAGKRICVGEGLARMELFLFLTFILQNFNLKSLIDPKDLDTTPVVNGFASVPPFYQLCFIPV

`N#Cc1c(-c2cccs2)nc(SCc2cccc(CC(=O)O)c2)[nH]c1=O`: the result in series [1], in series [7] and in series [14] was inactive. In [2], the Kp at 8 h came to 2.9. The compound further returned an AUC(0-t) at 24 h in series [3] of 10700 ng·h/mL. In addition, in [4], the “inhibition (INH)” value was “Not Active”. For the same compound, the Vd in series [5] worked out at 0.273 L/kg. In addition, the values for the AUC(0-t) at 8 h in series [6] and in series [11] were 12700 ng·h/mL and 36600 ng·h/mL, respectively. Also, the IC50 in series [8] and in [9] was over 10 µM throughout. The inhibition result in [10] was “Active”. Also, the clearance in series [12] amounted to 0.78 mL/min/kg. In series [13], the bioavailability turned out to be 12%. In addition, the Activity result in series [15] is listed as “Not Active”.
